“Also recorded” adds a separate entry of the source.
What was measured:
[1] = tested on: 78 common biological targets; test: SAFETYscan 78-target panel; type: biochemical; conditions: 0.005 to 100 μM
CYP2C8 = CYP2C8 (Homo sapiens, UniProt P10632); test: CYP2C8 inhibition in human liver microsomes; type: in vitro ADME; conditions: highest test concentration (100 μM)
[2] = Metabolic stability in CD1 mouse hepatocytes; type: in vitro ADME; conditions: 2 hours of incubation, LC-MS/MS
SD rats = test: Single and repeated dose toxicity and toxicokinetics in SD rats; type: in vivo, rat; conditions: for NOAEL: SD rats; for accumulation ratio AUC0–24h (D14)/AUC0–24h (D1) of Gd: 14 days
How it was run: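 GLP study in SD rats aged 6–7 weeks (M 200–246 g, F 175–224 g). […] Clinical observation, organ weights and macro/microscopic histopathology were done. Plasma exposure (AUC0–24h, C0) was taken on D1 and D14, with accumulation ratio AUC0–24h(D14)/AUC0–24h(D1) of Gd.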

[3] = Plasma stability, human plasma; type: in vitro ADME; conditions: 0.5 mM, 37°C, HPLC; for average remaining percentage of intact MT218: n = 2
How it was run: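 Test compound at 0.5 mM was incubated in human, rat or dog plasma at 37°C for up to 48 h, with PBS as control. Samples were mixed with methanol, centrifuged, and the intact compound was quantified by analytical reversed-phase (C18) HPLC.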

[4] = Plasma protein binding, rat plasma; type: in vitro ADME; conditions: 37°C, 3 min, 10 kDa ultrafiltration, Gd by ICP-OES, n = 4
How it was run: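 Test compound at 50, 80 or 110 μM was incubated with human, dog or rat plasma (alongside HSA 40 mg/mL and PBS) at 37°C for 3 min. Mixtures were kept overnight and centrifuged to remove insolubles. Gd was measured by ICP-OES, and the binding ratio was taken as bound over total concentration.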

Excretion in SD rats = type: in vivo, rat
How it was run: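 Non-GLP study in SD rats given a single IV dose of 0.1 mmol/kg. One group (3/sex) gave urine and feces predose and at 0–4, 4–8, 8–24, 24–48, 48–72, 72–96, 96–120 and 120–144 h. A second group with conscious biliary cannulation gave bile 30 min predose and at 0–1, 1–2, 2–4, 4–6 and 6–8 h. Gd was measured by ICP-MS.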

[5] = Pharmacokinetics in SD rats; type: in vivo, rat; conditions: for AUC: AUC 0-4h; for AUC / AUCINF / C0 / Cl / MRT / T1/2 / Vz: Gd by ICP-MS, NCA, n = 3
How it was run: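 SD rats (3/sex) received a single IV dose of 0.04, 0.1 or 0.2 mmol/kg. Jugular blood was drawn predose and at 2, 5, 10, 15, 30 and 45 min and 1, 2, 3 and 4 h. Parameters were derived by noncompartmental analysis.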

[6] = SD rat ♀, 0.04 mmol/kg single IV
[7] = SD rat ♀, 0.1 mmol/kg single IV
[8] = SD rat ♀, 0.2 mmol/kg single IV
[9] = SD rat ♂, 0.04 mmol/kg single IV
[10] = SD rat ♂, 0.1 mmol/kg single IV
[11] = SD rat ♂, 0.2 mmol/kg single IV

Chain of CYP2C8 (P10632 whole entry): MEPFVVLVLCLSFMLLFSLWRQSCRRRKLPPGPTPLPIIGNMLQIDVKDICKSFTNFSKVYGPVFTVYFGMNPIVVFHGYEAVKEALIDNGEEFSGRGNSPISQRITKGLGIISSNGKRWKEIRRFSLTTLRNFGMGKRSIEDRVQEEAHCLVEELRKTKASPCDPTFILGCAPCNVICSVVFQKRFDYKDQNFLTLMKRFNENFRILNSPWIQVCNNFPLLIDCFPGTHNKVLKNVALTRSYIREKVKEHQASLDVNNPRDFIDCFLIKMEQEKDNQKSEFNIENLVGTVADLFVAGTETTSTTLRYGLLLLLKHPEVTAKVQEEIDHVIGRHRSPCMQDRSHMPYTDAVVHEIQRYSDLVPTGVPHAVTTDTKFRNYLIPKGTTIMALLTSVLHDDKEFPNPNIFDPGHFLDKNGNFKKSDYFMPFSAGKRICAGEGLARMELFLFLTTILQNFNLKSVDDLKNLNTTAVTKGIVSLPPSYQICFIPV

## ZD2-N3-Gd(HP-DO3A) [MT218]
[1]
  target-specific secondary pharmacologic activity: did not exhibit any notable target-specific secondary pharmacologic activity
CYP2C8
  relative CYP2C8 activity, of the negative controls: 52.5%
[2]
  remaining MT218: 50.6%
SD rats; repeated daily IV dose for 14 days
  NOAEL: 0.46 mmol/kg/day
SD rats; single IV dose
  NOAEL: 1.39 mmol/kg
SD rats; female rats, high dose 1.39 mmol/kg/d IV
  accumulation ratio AUC0–24h (D14)/AUC0–24h (D1) of Gd: 1.22
SD rats; female rats, low dose 0.15 mmol/kg/d IV
  accumulation ratio AUC0–24h (D14)/AUC0–24h (D1) of Gd: 1.41
SD rats; female rats, medium dose 0.46 mmol/kg/d IV
  accumulation ratio AUC0–24h (D14)/AUC0–24h (D1) of Gd: 1.61
SD rats; male rats, high dose 1.39 mmol/kg/d IV
  accumulation ratio AUC0–24h (D14)/AUC0–24h (D1) of Gd: 1.31
SD rats; male rats, low dose 0.15 mmol/kg/d IV
  accumulation ratio AUC0–24h (D14)/AUC0–24h (D1) of Gd: 1.52
SD rats; male rats, medium dose 0.46 mmol/kg/d IV
  accumulation ratio AUC0–24h (D14)/AUC0–24h (D1) of Gd: 1.49
SD rats; rats, any dose group, up to 1.39 mmol/kg/d
  mortality or moribundity: no mortality or morbidity; also recorded: No mortality or moribundity
SD rats; rats, any dose level
  clinical observations (body weight, food consumption, temperature, ophthalmoscopy, hematology, coagulation, clinical chemistry, urinalysis): No MT218-related changes
SD rats; rats, low and medium repeated-dosing groups (0.15, 0.46 mmol/kg/d)
  pathological findings: No such abnormality
SD rats; rats, single dose 1.39 mmol/kg
  pathological findings: no MT218-related macroscopic and microscopic abnormality
[3]; 1 h
  average remaining percentage of intact MT218: 83.47%
[3]; 3 h
  average remaining percentage of intact MT218: 48.79%
[3]; 6 h
  average remaining percentage of intact MT218: 12.87%
[3]; 28 h
  average remaining percentage of intact MT218: 5.21%
[3]; 48 h
  average remaining percentage of intact MT218: 3.97%
[3]
  enzymatic degradation half-life (t1/2): 158 min
[4]; 50 μM
  binding ratio to plasma proteins: 28.44%
[4]; 80 μM
  binding ratio to plasma proteins: 27.12%
[4]; 110 μM
  binding ratio to plasma proteins: 25.68%
Excretion in SD rats; SD rats, 0.1 mmol/kg single IV, within 6 days, ICP-MS
  total excretion of injected Gd in bile, feces, and urine: 100.01% ± 10.85% of the injected dose
Excretion in SD rats; rats, single dose, within the first 8 hours postinjection
  injected dose excreted in urine: Greater than 80%
[5]; [6]
  AUC: 10940 ng·h/mL
  AUCINF: 11130 ng·h/mL
  C0: 75.09 µg/mL
  Cl: 9.4683 mL/min/kg
  MRT: 17.4 min
  T1/2: 16.8 min
  Vz: 0.22422 L/kg
[5]; [7]
  AUC: 27840 ng·h/mL
  AUCINF: 28020 ng·h/mL
  C0: 158.07 µg/mL
  Cl: 9.5898 mL/min/kg
  MRT: 20.4 min
  T1/2: 19.2 min
  Vz: 0.27335 L/kg
[5]; [8]
  AUC: 58600 ng·h/mL
  AUCINF: 58710 ng·h/mL
  C0: 209.22 µg/mL
  Cl: 9.2098 mL/min/kg
  MRT: 25.8 min
  T1/2: 19.2 min
  Vz: 0.2564 L/kg
[5]; [9]
  AUC: 11080 ng·h/mL
  AUCINF: 11180 ng·h/mL
  C0: 49.09 µg/mL
  Cl: 9.6403 mL/min/kg
  MRT: 22.2 min
  T1/2: 18 min
  Vz: 0.24309 L/kg
[5]; [10]
  AUC: 28860 ng·h/mL
  AUCINF: 29010 ng·h/mL
  C0: 115.85 µg/mL
  Cl: 9.172 mL/min/kg
  MRT: 24 min
  T1/2: 18.6 min
  Vz: 0.24018 L/kg
[5]; [11]
  AUC: 53170 ng·h/mL
  AUCINF: 53230 ng·h/mL
  C0: 248.60 µg/mL
  Cl: 9.855 mL/min/kg
  MRT: 22.2 min
  T1/2: 18 min
  Vz: 0.25524 L/kg
[5]; AUC(dose)/AUC(low dose), SD rat ♀, 0.04 mmol/kg
  AUC Ratio: 1
[5]; AUC(dose)/AUC(low dose), SD rat ♂, 0.04 mmol/kg
  AUC Ratio: 1
[5]; AUC(high dose)/AUC(low dose), SD rat ♀, 0.2 mmol/kg
  AUC Ratio: 5.36
[5]; AUC(high dose)/AUC(low dose), SD rat ♂, 0.2 mmol/kg
  AUC Ratio: 4.80
[5]; AUC(middle dose)/AUC(low dose), SD rat ♀, 0.1 mmol/kg
  AUC Ratio: 2.55
[5]; AUC(middle dose)/AUC(low dose), SD rat ♂, 0.1 mmol/kg
  AUC Ratio: 2.61
[5]; rats, 0.1 mmol/kg IV
  mean plasma elimination half-life (t1/2): 18.6 min
CYP1A2; 100 μM, human hepatocytes, 1 of the 3 lots of cells
  mRNA expression level of CYP1A2 vs vehicle controls: 2.10 fold
CYP1A2; human primary hepatocytes, 1, 10, and 100 μM
  induction on enzyme activity of CYP1A2: no induction
